Laboratory results reported in ChEMBL document CHEMBL3580587, “Design of Pyridopyrazine-1,6-dione γ-Secretase Modulators that Align Potency, MDR Efflux Ratio, and Metabolic Stability” (ACS Med Chem Lett, 2015).

biological target: Gamma-secretase; assay: Modulation of human gamma secretase overexpressed in CHO cells co-expressing wild type human APP assessed as inhibition of amyloid beta-42 production after 24 hrs by ELISA; type: cell-based; details: not given
Method in brief: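 Whole-cell assay in CHO cells expressing wild-type APP; Aβ42 IC50 reported as geometric mean of at least two experiments.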

Structure (SMILES)	IC50
Cc1cn(-c2ccc3n(c2=O)CCN(CCOc2ccccc2-c2cc(C(F)F)no2)C3=O)cn1	72 nM
Cc1cn(-c2ccc3n(c2=O)CCN([C@@H](C)COc2ccc(F)cc2[C@@H](C)C(F)(F)F)C3=O)cn1	6 nM
Cc1cn(-c2ccc3n(c2=O)CCN(CCOc2ccc(F)cc2C2CC(F)(F)C2)C3=O)cn1	59 nM
Cc1cn(-c2ccc3n(c2=O)CCN(CCOc2ccccc2-c2cc(C(F)(F)F)no2)C3=O)cn1	17 nM
Cc1cn(-c2ccc3n(c2=O)CCN(CCOc2ccccc2-c2csc(C)n2)C3=O)cn1	302 nM
Cc1cn(-c2ccc3n(c2=O)CCN(CCOc2ccccc2C(C)(C)C)C3=O)cn1	128 nM
Cc1cn(-c2ccc3n(c2=O)CCN(CCOc2ccc(F)cc2[C@@H](C)C(F)(F)F)C3=O)cn1	20 nM
Cc1cn(-c2ccc3n(c2=O)CCN(CCOc2ccc(F)cc2C(C)(C)C(F)(F)F)C3=O)cn1	30 nM
Cc1cn(-c2ccc3n(c2=O)CCN(CCOc2ccccc2-c2cc(C)ns2)C3=O)cn1	104 nM
Cc1cn(-c2ccc3n(c2=O)CCN(CCOc2ccc(F)cc2[C@H](C)C(F)(F)F)C3=O)cn1	85 nM
Cc1cn(-c2ccc3n(c2=O)CCN(CCOc2ccc(F)c4nc(C(F)(F)F)sc24)C3=O)cn1	25 nM
Cc1cn(-c2ccc3n(c2=O)CCN(CCOc2ccccc2C2CCC2)C3=O)cn1	73 nM
Cc1cn(-c2ccc3n(c2=O)CCN(CCOc2ccccc2-c2csc(C(F)(F)F)n2)C3=O)cn1	18 nM

system: MDR1 (human); assay: Efflux ratio of apparent permeability from basolateral to apical over apical to basolateral side in MDCK cells expressing human MDR1 at 2 uM after 5 hrs by transwell assay; type: ADME, cell-based, Canis lupus familiaris; details: dog
Method in brief: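 MDR1/MDCK assay using MDCK cells transfected with the human P-glycoprotein gene; efflux ratio reported.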

Structure (SMILES)	efflux ratio at 5 h, 2 µM
Cc1cn(-c2ccc3n(c2=O)CCN(CCOc2ccccc2C(C)(C)C)C3=O)cn1	1.7

system: not listed separately; assay: Apparent intrinsic clearance in human liver microsomes; type: ADME; details: read-out: CLH(app)

Structure (SMILES)	CLint scaled
Cc1cn(-c2ccc3n(c2=O)CCN(CCOc2ccccc2C(C)(C)C)C3=O)cn1	95.7 mL/min/kg
Cc1cn(-c2ccc3n(c2=O)CCN(CCOc2cccc4ccc(F)cc24)C3=O)cn1	8.1 mL/min/kg
